SIRT5 block – SIRT5 desuccinylase inhibitors, primary screen, biochemical, fluorescence imaging, single point, set 5; 330,000 compounds, 1.1% hits; NAD-dependent protein deacylase sirtuin-5, mitochondrial (Homo sapiens), Q9NXA8; inhibition, % at 15 µM; AID 652115, 2013; Purified SirT5, succinyl-peptide AMC, trypsin-coupled fluorescence; in the data active = inhibition above about 15%
Target sequence (Q9NXA8 whole entry, looked up): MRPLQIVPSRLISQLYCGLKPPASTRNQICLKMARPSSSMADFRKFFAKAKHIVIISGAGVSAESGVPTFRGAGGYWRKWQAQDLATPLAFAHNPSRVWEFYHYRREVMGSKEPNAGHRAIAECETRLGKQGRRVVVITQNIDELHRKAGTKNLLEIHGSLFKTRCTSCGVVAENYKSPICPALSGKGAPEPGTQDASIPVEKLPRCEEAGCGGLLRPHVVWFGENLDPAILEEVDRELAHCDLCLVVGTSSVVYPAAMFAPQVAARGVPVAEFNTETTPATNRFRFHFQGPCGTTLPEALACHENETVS
DENV2 CPE – inhibitors of DENV2 cytopathic effect, primary screen, cell-based, plate reader, single concentration; DENV2-infected cells, cytopathic effect rescue; CPE inhibition, % at 9.99 µM; 350,000 compounds, 1.7% hits; AID 651640, 2012; in the data active = CPE inhibition above about 20%, passing the limit was not always enough; tested in BHK-21 cells;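 also: 0% = median of neutral control wells and 100% = median of positive control wells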
S100A4 MyoIIA – inhibitors of S100A4-myosin IIA peptide binding, primary screen, biochemical, fluorescence polarization, TAMRA-MyoIIA peptide; Protein S100-A4 (Homo sapiens), P26447; inhibition, % at 10.7 µM; 360,000 compounds, 0.14% hits; AID 652163, 2013;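 active = mean inhibition of at least 70% across replicates, with every replicate also reaching that level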
Target sequence (P26447 whole entry, looked up): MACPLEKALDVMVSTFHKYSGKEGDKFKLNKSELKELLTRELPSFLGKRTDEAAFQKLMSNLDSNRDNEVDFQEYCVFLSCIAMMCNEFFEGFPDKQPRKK
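System – human S100A4 monomer protein, biochemical binding assay · Buffer or medium – Calcium-containing HEPES buffer, pH 7.2 · Timing – 5 min between mix addition and reading · Also added – TAMRA-labelled myosin IIA heavy-chain peptide probe, 5 nM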
CAL PDZ FP-1 – CAL PDZ peptide-binding inhibitors, primary screen, biochemical, fluorescence polarization, Cer-tagged CAL PDZ, HTS. 330,000 compounds, 0.02% hits. Golgi-associated PDZ and coiled-coil motif-containing protein (Homo sapiens), Q9HD26. purified CAL PDZ, TMR-peptide fluorescence polarization, 1 h. inhibition, % at 20 µM;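 active = highest replicate inhibition of at least 40%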;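 also: plate controls were DMSO neutral control wells for no effect and unlabeled competitor peptide control wells for full effect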
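Test system: tagged CAL PDZ domain / Buffer or medium: sodium phosphate/NaCl buffer pH 7.4 with TCEP, IgG, Thesit / Reagent: TMR-labelled reporter peptide T*-PRC34 bound in PDZ groove / Compound dosing: single point, 20 µM / Schedule: 1 h incubation at room temperature before polarization reading / Technique: fluorescence polarization (mP) / Benchmarks: unlabelled peptide, DMSO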
ERAP1 HTS inh – human ERAP1 aminopeptidase inhibitors, primary screen, biochemical, single point, plate reader | inhibition, % at 10.7 µM | recombinant ERAP1, Leu-AMC fluorescence, 60 min | AID 652197, 2013 | Endoplasmic reticulum aminopeptidase 1 (Homo sapiens), Q9NZ08 | 340,000 compounds, 0.15% hits;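 active = mean replicate inhibition of at least 30%, or all replicates individually reaching that 30% level; inactive = mean below 30% and not every replicate reaching it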;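 also: 0% = neutral control wells and 100% = L-leucinethiol positive control wells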
CAL PDZ FP-2 – untagged CAL PDZ binding inhibitors, primary screen, biochemical, fluorescence polarization, HTS; Golgi-associated PDZ and coiled-coil motif-containing protein (Homo sapiens), Q9HD26; purified CAL PDZ, TMR-peptide fluorescence polarization, 1 h; inhibition, % at 24.9 µM; 300,000 compounds, 0.92% hits;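 active = mean inhibition of at least 30% with at least half of replicates also reaching 30%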;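 also: 0% = DMSO neutral control and 100% = excess unlabeled competitor peptide PRC23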
* hit, by the source's call; ? = inconclusive; . = no result shown. Hits are enriched below; roughly 2.9% of the tested compounds scored in any of these assays.

SMILES | SIRT5 block | DENV2 CPE | S100A4 MyoIIA | CAL PDZ FP-1 | ERAP1 HTS inh | CAL PDZ FP-2
CCn1cc(C2=NC(CC(C)C)CO2)c2ccccc21 (centres undefined) | 6 | 2 | 4 | -2 | . | 65*
CO[C@@H]1CN(C)C(=O)c2cc(NC(=O)C3CCCCC3)ccc2OC[C@@H](C)N(Cc2nccs2)C[C@@H]1C | -3 | -4 | -1 | . | -1 | .
COc1ccc(NC(=O)N(C)C[C@H]2Oc3c(NS(=O)(=O)c4c(C)noc4C)cccc3C(=O)N([C@@H](C)CO)C[C@H]2C)cc1 | -5 | 16 | -81 | . | 1 | .
COc1cccc(OC)c1-c1cnc(NC(C)=O)cn1 | . | 24* | 0 | . | 2 | .
Cc1ccc(S(=O)(=O)Nc2ccc3c(c2)C(=O)N([C@H](C)CO)C[C@H](C)[C@H](CN(C)S(=O)(=O)c2c(C)noc2C)OCCCC[C@@H](C)O3)cc1 | 3 | -7 | 6 | . | -3 | .
C=CCOc1ccc(Br)cc1CNCCO | -6 | -1 | -2 | -1 | 3 | 98*
O=C(COC(=O)CCSc1ccccc1)Nc1ccc(F)cc1Cl | -3 | 12 | 9 | -2 | -4 | -4
COc1ccccc1NC(=O)N(C)C[C@@H]1Oc2ncc(Br)cc2C(=O)N([C@H](C)CO)C[C@H]1C | -2 | 13 | -2 | . | -1 | .
CCC(C)(C)C1CCc2[nH]nc(C(=O)NCc3ccccn3)c2C1 (centres undefined) | -4 | 77* | -2 | -2 | -1 | -4
C[C@@H]1CCCCO[C@@H](CN(C)Cc2ccc(C(F)(F)F)cc2)[C@H](C)CN([C@@H](C)CO)C(=O)c2cc(NS(=O)(=O)c3cccs3)ccc2O1 | 19* | ? | -6 | . | -3 | .
CC1CCC(CN2CCN=C2Nc2ccccc2)CC1 (centres undefined) | . | 40* | 13 | 0 | 3 | 1
CC(OC(=O)C1CC(=O)N(Cc2ccco2)C1)C(=O)Nc1cccc(C#N)c1 (centres undefined) | -3 | 21* | 2 | -2 | 0 | -3
C[C@@H]1CN([C@H](C)CO)C(=O)c2cc(NC(=O)Nc3ccccc3)ccc2O[C@@H]1CN(C)C(=O)NC1CCCCC1 | -2 | -5 | -9 | . | -3 | .
NC(=O)c1ncn([C@@H]2O[C@H](C(=O)N[C@H](Cc3c[nH]c4ccccc34)C(=O)N3CCN(C(=O)C4CC4)CC3)[C@@H](O)[C@H]2O)n1 | 0 | -1 | -21 | . | 0 | .
C[C@@H]1CN([C@@H](C)CO)S(=O)(=O)c2ccc(-c3ccc(F)cc3)cc2O[C@H]1CN(C)S(C)(=O)=O | 1 | 4 | 1 | . | 4 | .
COC(=O)[C@@](C)(O)C1(C(=O)SC(C)(C)C)CC1 | . | 130* | -2 | -3 | . | 0
COc1ccc(S(=O)(=O)Nc2ccc3c(c2)C(=O)N([C@@H](C)CO)C[C@H](C)[C@@H](CN(C)Cc2ccc4c(c2)OCO4)O3)cc1 | -1 | 4 | -1 | . | 0 | .
COc1ccc2ccccc2c1CNCc1ccc(C)cc1 | 13 | -9 | 3 | 0 | 0 | 6
O=C(CSc1ncnc2c1oc1ccccc12)Nc1cccc(C(F)(F)F)c1 | -1 | 37* | -6 | 0 | -5 | .
CCNC(=O)N(C)C[C@H]1N[C@@](C)(C(=O)OC)[C@H]2C(=O)N(C)C(=O)[C@@H]12 | -6 | 0 | -2 | 0 | -3 | -1
CCCNC(=O)N1CC2(C1)[C@H](c1ccccc1)[C@@H](CO)N2Cc1ccccc1 | -3 | -5 | 6 | . | -2 | .
O=C(NCC1CC1)[C@@H]1[C@@H](CO)[C@@H]2Cn3c(ccc(-c4ccccc4)c3=O)[C@@H]2N1CC1CC1 | 0 | 2 | -6 | . | -4 | .

Screening data from PubChem BioAssay.
